Assay outcomes deposited in PubChem by The Scripps Research Institute Molecular Screening Center.
Rows were chosen to be rich in hits. Some 1.8% of all compounds tested hit in one or more screens of this group.
M4 ag: agonists of human muscarinic M4 receptor (CHRM4); P08173; CHO-K1 hM4/Gqi5, Fluo-8 calcium fluorescence; vehicle 0%, full acetylcholine response 100%; activation, % at 3 µM; 0.14% of 360,000 active; AID 624127;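 active = activation above the run mean over all test wells plus 3 SD, cut at about 32% in these data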;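 also: peak over basal fluorescence ratio per well then scaled between controls; 0% = DMSO wells and 100% = acetylcholine at EC100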
Target sequence (P08173 whole entry, looked up): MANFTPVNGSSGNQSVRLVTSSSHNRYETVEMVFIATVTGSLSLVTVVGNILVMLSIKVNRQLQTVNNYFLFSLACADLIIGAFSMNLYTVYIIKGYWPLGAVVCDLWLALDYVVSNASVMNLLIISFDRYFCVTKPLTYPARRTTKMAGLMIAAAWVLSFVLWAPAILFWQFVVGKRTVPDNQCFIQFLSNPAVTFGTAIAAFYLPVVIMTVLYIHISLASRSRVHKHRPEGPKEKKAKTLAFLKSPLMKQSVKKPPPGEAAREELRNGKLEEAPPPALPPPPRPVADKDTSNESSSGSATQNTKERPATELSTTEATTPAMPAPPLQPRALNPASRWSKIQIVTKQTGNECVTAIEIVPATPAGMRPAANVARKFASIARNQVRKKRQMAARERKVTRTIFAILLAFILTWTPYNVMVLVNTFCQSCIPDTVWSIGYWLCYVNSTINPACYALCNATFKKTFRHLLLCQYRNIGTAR
M5 antag: blocks acetylcholine activation of human M5 receptor | P08912 | CHO-hM5 cells, Fluo-8 calcium fluorescence, ACh EC80 | inhibition, % at 3 µM | 0.59% of 360,000 active;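 active = inhibition above a per-plate cutoff, the mean of that plate's test compounds plus 3 SD, cut at about 27% in these data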;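 also: 0% = acetylcholine EC80 with DMSO and 100% = DMSO without agonist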
M5 ag: CHRM5 agonism in calcium assay | CHO-K1 hM5 cells, Fluo-8 calcium fluorescence; 0% DMSO wells, 100% maximal acetylcholine response | activation, % at 3 µM | 0.19% of 360,000 active | P08912;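 active = activation above the run's mean over test compounds plus 3 SD, cut at about 23% in these data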;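 also: signal is peak over basal fluorescence ratio across the kinetic read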
CHRM5 PAM: potentiates acetylcholine response at human M5 receptor; P08912; CHO-K1 hM5, Fluo-8 calcium, ACh EC20 PAM; 0% = ACh EC20, 100% = ACh EC100; activation, % at 3 µM; 0.3% of 360,000 active; AID 624038;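 active = activation above the run cutoff, the mean activation of all test compounds plus 3 SD, cut at about 18% in these data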
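Assay system: CHO-K1 hM5 cells. Also added: acetylcholine at EC20 concentration, added after compound. Dosing: 3 µM, single dose. Times: compound preincubation 140 s before EC20 acetylcholine addition. Signal: Fluo-8 calcium fluorescence. Measure: % activation relative to EC20 and EC100 ACh responses. Repeats: singlicate, one well per test compound.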
M4 antag: CHRM4 antagonism in calcium assay | AID 624125 | 0.73% of 360,000 active | inhibition, % at 3 µM | P08173 | CHO-hM4 cells, ACh EC80, Fluo-8 calcium fluorescence;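 active = inhibition above its plate's cutoff, the mean inhibition of sample wells plus 3 SD, cut at about 27% in these data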;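 also: 0% = acetylcholine EC80 with DMSO and 100% = DMSO without agonist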
CHRM4 PAM: positive allosteric modulators of human muscarinic M4 receptor. P08173. CHO-K1 hM4/Gqi5, Fluo-8 calcium fluorescence, ACh EC20; 0% = ACh EC20, 100% = maximal ACh. activation, % at 3 µM. 0.4% of 360,000 active. AID 624126;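 active = activation above its plate's cutoff, the mean activation of sample wells plus 3 SD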
Starred values were filed as active, the others as inactive; ! = repeats disagree.

SMILES | M4 ag | M5 antag | M5 ag | CHRM5 PAM | M4 antag | CHRM4 PAM
CC1=C(C)CS(=O)N(S(=O)(=O)c2ccc(Cl)cc2)C1 (stereo not given) | 10 | 3 | 25* | 5 | 48* | -15
CCN(C(=O)COC(=O)c1cc2ccccc2cc1OC)c1c(N)n(Cc2ccccc2)c(=O)[nH]c1=O | 1 | 11 | -1 | 1 | -13 | 22*
Cc1ccc(-c2nc3cccnc3o2)cc1NC(=O)COc1ccc(C(C)(C)C)cc1 | 10 | 27* | 1 | -13 | 25 | -9
N#CCc1ccc(OCCCN2CCC(C(O)(c3ccccc3)c3ccccc3)CC2)cc1 | 22 | 71* | -3 | -24 | 59* | -14
O=C1CSC(c2ccccn2)N1c1ccccc1F (stereo not given) | 0 | 30* | -1 | -6 | -5 | 6
CCn1c(C)nc2cc(S(=O)(=O)C(F)(F)C(F)C(F)(F)F)ccc21 (stereo not given) | 14 | 27* | 7 | -14 | 4 | -10
CCCCNc1c(-c2ccc(SC(C)CC)cc2)nc2ccccn12 (stereo not given) | 11 | 25 | -1 | -29 | 45* | -12
COC(=O)C[C@H]1CC[C@@H](NC(=O)Nc2c(C)noc2C)[C@@H](CO)O1 | 2 | 10 | -1 | -3 | -3 | 8
COC(=O)[C@@]1(C(C)C)N=C(c2cc(OC)c(OC)c(OC)c2)[C@]2(O1)C(=O)N(C)c1ccccc12 | 0 | -1 | 1 | 0 | 0 | 5
CCN(CC)c1ccc(/C=C(/C#N)C(=O)NCc2ccccc2)o1 | 13 | 9 | 30* | -18 | 8 | -11
O=C([O-])c1ccccc1-[n+]1c(-c2ccccc2)cc(-c2ccccc2)cc1-c1ccccc1 | 0 | 8 | -13 | -8 | 61* | -14
Cc1ccc2nc(C)c(CN3CCN(c4ccc([N+](=O)[O-])cc4Cl)CC3)n2c1 | 12 | 38* | -2 | -14 | 26* | -15
Cc1ccccc1NC(=S)NC(=O)/C=C/c1ccco1 | 1 | -17 | 5 | 22* | -12 | -1
CCC(=O)N[C@H]1C=C[C@H](CC(=O)OC)O[C@@H]1CO | 0 | -4 | 2 | 6 | 8 | -1
CCCCNC(=S)NCC(c1ccccc1)c1c[nH]c2ccccc12 (stereo not given) | 2 | 18 | -7 | -14 | 0 | -7
O=C(NCC(=O)N1CCCC1)NN=Cc1ccccc1O | 0 | 0 | -1 | -1 | 5 | -1
Cc1onc(-c2ccccc2)c1C(=O)NC(=S)NNC(=O)c1ccccc1O | 44* | -1 | 20 | -17 | 2 | -13
CCOC(=O)c1cnc2c(ccc3ccccc32)c1NCCN(C)C | 1 | -1 | 10 | 10 | 12 | -4
CCCCCCN1C[C@H](O)[C@@H](n2cc(-c3ccc(F)cc3)nn2)C[C@@H]1c1ccc(C)cc1 | -1 | -1 | 1 | 0 | -4 | 2
Cc1ccc(C)c(Cn2nnc3c(=O)[nH]c(C4CCCN(S(=O)(=O)Cc5ccccc5)C4)nc32)c1 (stereo not given) | 2 | 8 | 0 | -2 | 1 | 4
O=C(Nc1c(F)cccc1F)c1cnc(N2CCN(c3ccccn3)CC2)c2ccccc12 | 19 | 14 | 0 | -20 | 4 | -15
CN1CCN(C(=O)C[C@@H]2CC[C@@H]3[C@H](COC[C@@H](O)CN3Cc3cccc(Cl)c3)O2)CC1 | 2 | 6 | -1 | 1 | -5 | 1
CCCCN(c1nc2ccccc2nc1Cl)S(=O)(=O)c1ccc(C)cc1 | 0 | 14 | -2 | -5 | 12 | -12
NC(=O)COC(=O)c1ccc(S(=O)(=O)NCc2ccco2)cc1 | 1 | 10 | -1 | 8 | -11 | 20*
O=C1Cc2ccccc2Sc2ccccc21 | 0 | -6 | -6 | 0 | 10 | 3
C/C(=N\NC(=O)c1ccccc1O)c1ccc(NC(=O)Cc2ccccc2)cc1 | 0 | 24 | -5 | -9 | 3 | -2
